For 69 molecules, Ki results are on record in ChEMBL document CHEMBL1914440, “Discovery of potent, selective, and orally bioavailable alkynylphenoxyacetic acid CRTH2 (DP2) receptor antagonists for the treatment of allergic inflammatory diseases” (J Med Chem, 2011).

Usually Ki stands for a dissociation constant, usually derived from enzyme kinetics or from competition with a known ligand. Low values mean tighter binding, high ones weaker binding.

For the experiment, the target named is T1, Prostaglandin D2 receptor 2 (Homo sapiens, UniProt Q9Y5Y4).
T1 sequence (Q9Y5Y4 whole entry): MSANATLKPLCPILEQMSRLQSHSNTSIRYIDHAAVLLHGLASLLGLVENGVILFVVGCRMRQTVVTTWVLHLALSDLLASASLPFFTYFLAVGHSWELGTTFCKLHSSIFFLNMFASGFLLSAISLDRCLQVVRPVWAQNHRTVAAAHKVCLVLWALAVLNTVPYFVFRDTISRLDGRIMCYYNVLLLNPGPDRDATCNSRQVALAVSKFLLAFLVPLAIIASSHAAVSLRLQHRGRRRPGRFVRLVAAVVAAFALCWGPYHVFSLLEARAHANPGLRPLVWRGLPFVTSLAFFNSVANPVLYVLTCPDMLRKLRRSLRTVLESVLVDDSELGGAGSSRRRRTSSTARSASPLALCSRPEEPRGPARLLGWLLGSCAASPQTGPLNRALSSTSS
In words: Displacement of [3H]PGD2 from human CRTH2 expressed in chinese hamster CHO cells by liquid scintillation counting. The class given is cell-based. The method in brief:
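Scintillation proximity competition assay: 2–5 μg human CRTH2 cell membranes, 1.5 nM [3H]PGD2, WGA-SPA beads, 10 mM HEPES/KOH pH 7.4, 10 mM MnCl2, protease inhibitors, 1% DMSO; 90 min, room temperature, shaking. Nonspecific binding defined with 1 μM PGD2. Ki by Cheng–Prusoff, mean of ≥3 independent dose–response experiments.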
On the technique in general: Loss of bound radioactivity is the signal in a displacement assay; it reports binding, not function.
`CS(=O)(=O)c1cc(C#Cc2cc(Cl)ccc2OCC(=O)O)ccc1-c1ccccc1` had an inhibition constant Ki of 5 nM.
As for `Cc1ccc(S(=O)(=O)N(C)CCCN(C)C)cc1C#Cc1cc(Cl)ccc1OCC(=O)O`, the affinity, expressed as Ki, was 287 nM.
Take `COC1c2ccc(C#Cc3cc(Cl)ccc3OCC(=O)O)cc2S(=O)(=O)C1(C)C` (centres undefined): the Ki worked out at 21 nM. This Ki is about 14-fold lower than that of the molecule before.
In turn, `CCCS(=O)(=O)c1cccc(C#Cc2c(OCC(=O)O)ccc3ccccc23)c1` displayed a Ki of 44 nM.
Take `Cc1ccc(S(=O)(=O)NC(C)(C)C)cc1C#Cc1cc(Cl)ccc1OCC(=O)O`: affinity was put at a Ki of 5 nM.
In turn, `CN(C)C(=O)c1ccc(C#Cc2cc(Cl)ccc2OCC(=O)O)cc1` registered a Ki of 55 nM.
Then `O=C(O)COc1ccc(Cl)cc1C#Cc1cccc(CO)c1F`, with 41 nM; and `O=C(O)COc1ccc(Cl)cc1C#Cc1cccc(S(=O)(=O)CCCO)c1`, with 28 nM.
With `CC(C)(C)N1C(=O)c2ccc(C#Cc3cc(Cl)ccc3OCC(=O)O)cc2S1(=O)=O`, the affinity corresponds to a Ki of 14 nM.
`CCCS(=O)(=O)c1ccc(C)c(C#Cc2cc(Cl)ccc2OC(CC(C)C)C(=O)O)c1` (centres undefined): the Ki was 515 nM.
For `CCCS(=O)(=O)c1ccc(F)c(C#Cc2cc(Cl)ccc2OC(C)(C)C(=O)O)c1`, the inhibition constant (Ki) worked out at 260 nM.
The molecule `CS(=O)(=O)Nc1cccc(C#Cc2cc(Cl)ccc2OCC(=O)O)c1` showed a Ki of 54 nM. This Ki is about 4.8-fold lower than that of the molecule before.
Then `O=C(O)COc1ccc(Cl)cc1C#Cc1ccccc1Cl`, with 28 nM; and `O=C(O)COc1ccc(Cl)cc1C#Cc1ccccc1C(F)(F)F`, with 24 nM.
In the case of `CC1(C)C(O)c2ccc(C#Cc3cc(Cl)ccc3OCC(=O)O)cc2S1(=O)=O` (centres undefined), the inhibition constant (Ki) amounted to 33 nM.
`Cc1cc[n+]([O-])cc1C#Cc1cc(Cl)ccc1OCC(=O)O` had a Ki of 17 nM.
Then `O=C(O)COc1ccc(Cl)cc1C#Cc1ccc2c(c1)S(=O)(=O)CC2`, with 23 nM.
Then `CCCS(=O)(=O)c1cccc(C#Cc2cc(-c3sc(C)nc3C)ccc2OCC(=O)O)c1`, with 54 nM.
Regarding `CCN(Cc1cc(-c2ccc(OC)cn2)ccc1-c1cc(CC(=O)O)ccc1OC)C(=O)C1CC1`, the Ki was 5 nM.
In the case of `O=C(O)COc1ccc(Cl)cc1C#Cc1cncc(S(=O)(=O)NCCO)c1`, the Ki was determined as 301 nM.
`Cc1ccc(OCC(=O)O)c(C#Cc2ccccc2Cl)c1` gave a Ki of 283 nM. The Ki values of the last two molecules are within 1.5-fold of each other.
`CCCS(=O)(=O)c1ccc(C)c(C#Cc2cc(Cl)ccc2OC(C)C(=O)O)c1` (centres undefined): the Ki stood at 1.2 nM.
Then `O=C(O)COc1ccc(Cl)cc1C#Cc1cccc(C(F)(F)F)c1`, with 92 nM.
`CCCS(=O)(=O)c1cccc(C#Cc2cc(-c3ccsc3)ccc2OCC(=O)O)c1` had a Ki of 18 nM.
`CS(=O)(=O)c1cncc(C#Cc2cc(Cl)ccc2OCC(=O)O)c1` returned a Ki of 60 nM.
In the case of `CCCS(=O)(=O)c1cccc(C#Cc2cc(F)ccc2OCC(=O)O)c1`, the inhibitory constant (Ki) was 65 nM. This Ki and that of the molecule before are within 1.5-fold of each other.
For the molecule `C[S+]([O-])c1cccc(C#Cc2cc(Cl)ccc2OCC(=O)O)c1` (centres undefined), the Ki turned out to be 3.2 nM.
The molecule `CCS(=O)(=O)c1ccc(C)c(C#Cc2cc(Cl)ccc2OCC(=O)O)c1` had an inhibition constant (Ki) of 8.6 nM.
On to `CCCS(=O)(=O)c1cccc(C#Cc2c(Cl)cccc2OCC(=O)O)c1`, for which the inhibitory constant (Ki) was determined as 55 nM.
`CS(=O)(=O)c1cc(C#Cc2cc(Cl)ccc2OCC(=O)O)ccc1-c1ccccc1Cl` had an inhibitory constant (Ki) of 3.5 nM. Compared with the last molecule, the Ki is about 16-fold lower.
Consider `CC(C)S(=O)(=O)c1cc(C#Cc2cc(Cl)ccc2OCC(=O)O)ccc1C(=O)N1CCOCC1`, for which the inhibitory constant (Ki) was determined as 87 nM.
Then `CN(C)C(=O)c1cccc(C#Cc2cc(Cl)ccc2OCC(=O)O)c1`, with 52 nM; and `CN(c1cccc(C#Cc2cc(Cl)ccc2OCC(=O)O)c1)S(C)(=O)=O`, with 122 nM.
Molecule `Cc1ccc(S(=O)(=O)Cc2ccccc2)cc1C#Cc1cc(Cl)ccc1OCC(=O)O` returned an inhibition constant (Ki) of 5 nM. This Ki is about 24-fold lower than that of the molecule before.
In turn, `O=C(O)COc1ccc(Cl)cc1C#Cc1ccc(Cl)cc1` had a Ki of 60 nM.
`Cc1ccc(S(=O)(=O)CCO)cc1C#Cc1cc(Cl)ccc1OCC(=O)O` had a Ki of 19 nM. Against the preceding molecule, the Ki is about 3.2-fold lower.
`CC1(O)c2ccc(C#Cc3cc(Cl)ccc3OCC(=O)O)cc2S(=O)(=O)C1(C)C` (centres undefined) showed an inhibition constant Ki of 28 nM.
As to `COCc1ccc(F)c(C#Cc2cc(Cl)ccc2OCC(=O)O)c1`, the affinity, expressed as Ki, was 72 nM.
As for `O=C(O)COc1ccc(Cl)cc1C#Cc1cncc(S(=O)(=O)N2CCOCC2)c1`, the figure is 41 nM; as for `COCc1ccc(C#Cc2cc(Cl)ccc2OCC(=O)O)c(F)c1`, 22 nM; as for `COC1(C)c2ccc(C#Cc3cc(Cl)ccc3OCC(=O)O)cc2S(=O)(=O)C1(C)C` (centres undefined), 25 nM.
Regarding `CC(C)Cc1ccncc1C#Cc1cc(Cl)ccc1OCC(=O)O`, the Ki amounted to 4.9 nM.
For `COc1cccc(-c2ccc(C#Cc3cc(Cl)ccc3OCC(=O)O)cc2S(C)(=O)=O)c1`, the inhibitory constant (Ki) was found to be 8 nM.
In the case of `CS(=O)(=O)c1ccc(C#Cc2cc(Cl)ccc2OCC(=O)O)cc1`, the Ki is 86 nM.
In the case of `CCCS(=O)(=O)c1ccc(C)c(C#Cc2cc(Cl)ccc2OC(CC)C(=O)O)c1` (centres undefined), the affinity, expressed as Ki, was 30 nM.
As for `O=C(O)COc1ccc(Cl)cc1C#Cc1ccc(F)cc1F`, the figure is 101 nM; as for `Cc1ccc(S(=O)(=O)CCc2ccccc2)cc1C#Cc1cc(Cl)ccc1OCC(=O)O`, 7 nM; as for `Cc1ccncc1C#Cc1cc(Cl)ccc1OCC(=O)O`, 25 nM.
`O=C(O)COc1ccc(Cl)cc1C#Cc1ccc(Cl)s1`: the Ki stood at 183 nM. Against the preceding molecule, the Ki is about 7.3-fold higher.
The molecule `O=C(O)COc1cc(F)ccc1C#Cc1ccccc1Cl` showed an inhibitory constant (Ki) of 4780 nM.
The molecule `O=C(O)COc1ccc(Cl)cc1C#Cc1cc(CO)ccc1F` gave a Ki of 73 nM.
Consider `CCCS(=O)(=O)c1cc(C#Cc2cc(Cl)ccc2OCC(=O)O)c(C)cc1NC(C)=O`, for which affinity was put at a Ki of 1.3 nM.
The molecule `CCCc1ccncc1C#Cc1cc(Cl)ccc1OCC(=O)O` registered a Ki of 4.3 nM.
`CCCS(=O)(=O)c1cccc(C#Cc2cc(C(F)(F)F)ccc2OCC(=O)O)c1` registered an inhibition constant (Ki) of 10 nM.
As for `CCCCCCc1ccncc1C#Cc1cc(Cl)ccc1OCC(=O)O`, the figure is 43 nM; as for `CS(=O)(=O)Cc1cccc(C#Cc2cc(Cl)ccc2OCC(=O)O)c1`, 48 nM; as for `Cc1ccc(S(=O)(=O)c2ccccc2)cc1C#Cc1cc(Cl)ccc1OCC(=O)O`, 6 nM.
`Cc1ccc(S(=O)(=O)C(C)C)cc1C#Cc1cc(Cl)ccc1OCC(=O)O` gave a Ki of 6 nM.
With `COc1ccc(-c2ccc(C#Cc3cc(Cl)ccc3OCC(=O)O)cc2S(C)(=O)=O)cc1`, the Ki was found to be 7 nM.
`CCCS(=O)(=O)c1ccc(F)c(C#Cc2cc(Cl)ccc2OC(C)C(=O)O)c1` (centres undefined) showed a Ki of 3 nM.
The molecule `O=C(O)COc1ccc(Cl)cc1C#Cc1ccncc1` yielded an inhibition constant (Ki) of 601 nM.
`Cc1ccc(S(=O)(=O)N2CCCCC2)cc1C#Cc1cc(Cl)ccc1OCC(=O)O` displayed a Ki of 5 nM. Compared with the last molecule, the Ki is about 120-fold lower.
In turn, `CCCC(Oc1ccc(Cl)cc1C#Cc1cc(S(=O)(=O)CCC)ccc1C)C(=O)O` (centres undefined) yielded a Ki of 57 nM.
As for `Cc1ccc(S(=O)(=O)CC(C)C)cc1C#Cc1cc(Cl)ccc1OCC(=O)O`, the Ki was found to be 3 nM.
Regarding `Cc1ncccc1C#Cc1cc(Cl)ccc1OCC(=O)O`, the inhibitory constant (Ki) was 143 nM.
`CS(=O)(=O)c1cc(C#Cc2cc(Cl)ccc2OCC(=O)O)ccc1-c1cccc(Cl)c1` came in with an inhibitory constant (Ki) of 16 nM.
Molecule `CS(=O)(=O)c1cc(C#Cc2cc(Cl)ccc2OCC(=O)O)ccc1-c1ccc(Cl)cc1` had a Ki of 14 nM.
Then `CN(c1cncc(C#Cc2cc(Cl)ccc2OCC(=O)O)c1)S(C)(=O)=O`, with 378 nM; and `Cc1ccc(S(=O)(=O)N2CCN(C)CC2)cc1C#Cc1cc(Cl)ccc1OCC(=O)O`, with 21 nM.
